Key:
[1] = target: T1, ATP-dependent translocase ABCB1 (Homo sapiens, UniProt P08183); assay: Activation of human P-glycoprotein ATPase in Caco-2 cells assessed as ATP depletion at 100 uM; assay type: cell-based; conditions: caco-2, 100 µM
[2] = target: T1, ATP-dependent translocase ABCB1; assay: Inhibition of human P-glycoprotein mediated [3H]vinblastine transport in human Caco-2 cells; assay type: cell-based
Caco-2 = assay: Ratio of permeability from basolateral to apical side over apical to basolateral side in human Caco-2 cells
MCF7 [3] = assay: Cytotoxicity against human MCF7 cells assessed as LDH release upto 50 uM after 48 hrs; assay type: cell-based; conditions: mcf7, 48 h
[4] = Cytotoxicity against human Adr cells assessed as LDH release upto 50 uM after 48 hrs; assay type: cell-based
In short: (§1)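 MCF-7/Adr cells, which overexpress P-gp, were exposed in complete medium with or without test compound. LDH released into the medium was read with CytoTox-One substrate mix: 10 min at room temperature in the dark, then stop solution, fluorescence ex 560/em 590 nm. Cytotoxicity % is (treated LDH − medium background)/(total LDH of lysed untreated cells − background) × 100.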

[5] = target: T2, Broad substrate specificity ATP-binding cassette transporter ABCG2 (Homo sapiens, UniProt Q9UNQ0); assay: Inhibition of human BCRP pump mediated [3H]mitoxantrone transport in human Caco-2 cells; assay type: cell-based
T2 sequence (Q9UNQ0 whole entry): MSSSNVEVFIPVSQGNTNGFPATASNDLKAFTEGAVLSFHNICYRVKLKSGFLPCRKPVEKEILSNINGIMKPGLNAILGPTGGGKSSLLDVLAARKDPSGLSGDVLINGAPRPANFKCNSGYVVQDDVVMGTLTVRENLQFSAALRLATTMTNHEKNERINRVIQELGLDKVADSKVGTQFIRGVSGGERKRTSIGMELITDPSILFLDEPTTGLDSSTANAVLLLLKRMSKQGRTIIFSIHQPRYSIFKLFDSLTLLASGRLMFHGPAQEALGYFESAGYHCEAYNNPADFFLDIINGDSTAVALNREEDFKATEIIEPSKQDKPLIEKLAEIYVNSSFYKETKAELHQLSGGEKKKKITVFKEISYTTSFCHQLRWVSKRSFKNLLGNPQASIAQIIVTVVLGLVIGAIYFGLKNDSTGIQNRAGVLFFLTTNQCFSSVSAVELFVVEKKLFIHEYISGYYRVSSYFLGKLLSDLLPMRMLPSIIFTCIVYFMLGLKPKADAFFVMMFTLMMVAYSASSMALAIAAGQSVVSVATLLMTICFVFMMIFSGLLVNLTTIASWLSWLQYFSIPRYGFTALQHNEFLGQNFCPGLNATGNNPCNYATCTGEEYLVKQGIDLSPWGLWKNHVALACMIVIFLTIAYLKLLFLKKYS
In short: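 Caco-2 cells were grown 21 days on multiscreen filters at 10 000 cells/well, and monolayers were used at TEER >800 Ω×cm². 20 nM [³H]-mitoxantrone was added basolaterally with or without compound (0.20–400 µM) for 120 min at 37 °C, and apical appearance was scintillation-counted. Percent inhibition at each concentration gave EC50; three independent determinations, triplicate samples.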

MCF7 [6] = assay: Cytotoxicity against adriamycin-resistant human MCF7 cells assessed as LDH release at 1 uM after 48 hrs; assay type: cell-based; conditions: mcf7, 48 h; in short: as §1

T1 sequence (P08183 whole entry): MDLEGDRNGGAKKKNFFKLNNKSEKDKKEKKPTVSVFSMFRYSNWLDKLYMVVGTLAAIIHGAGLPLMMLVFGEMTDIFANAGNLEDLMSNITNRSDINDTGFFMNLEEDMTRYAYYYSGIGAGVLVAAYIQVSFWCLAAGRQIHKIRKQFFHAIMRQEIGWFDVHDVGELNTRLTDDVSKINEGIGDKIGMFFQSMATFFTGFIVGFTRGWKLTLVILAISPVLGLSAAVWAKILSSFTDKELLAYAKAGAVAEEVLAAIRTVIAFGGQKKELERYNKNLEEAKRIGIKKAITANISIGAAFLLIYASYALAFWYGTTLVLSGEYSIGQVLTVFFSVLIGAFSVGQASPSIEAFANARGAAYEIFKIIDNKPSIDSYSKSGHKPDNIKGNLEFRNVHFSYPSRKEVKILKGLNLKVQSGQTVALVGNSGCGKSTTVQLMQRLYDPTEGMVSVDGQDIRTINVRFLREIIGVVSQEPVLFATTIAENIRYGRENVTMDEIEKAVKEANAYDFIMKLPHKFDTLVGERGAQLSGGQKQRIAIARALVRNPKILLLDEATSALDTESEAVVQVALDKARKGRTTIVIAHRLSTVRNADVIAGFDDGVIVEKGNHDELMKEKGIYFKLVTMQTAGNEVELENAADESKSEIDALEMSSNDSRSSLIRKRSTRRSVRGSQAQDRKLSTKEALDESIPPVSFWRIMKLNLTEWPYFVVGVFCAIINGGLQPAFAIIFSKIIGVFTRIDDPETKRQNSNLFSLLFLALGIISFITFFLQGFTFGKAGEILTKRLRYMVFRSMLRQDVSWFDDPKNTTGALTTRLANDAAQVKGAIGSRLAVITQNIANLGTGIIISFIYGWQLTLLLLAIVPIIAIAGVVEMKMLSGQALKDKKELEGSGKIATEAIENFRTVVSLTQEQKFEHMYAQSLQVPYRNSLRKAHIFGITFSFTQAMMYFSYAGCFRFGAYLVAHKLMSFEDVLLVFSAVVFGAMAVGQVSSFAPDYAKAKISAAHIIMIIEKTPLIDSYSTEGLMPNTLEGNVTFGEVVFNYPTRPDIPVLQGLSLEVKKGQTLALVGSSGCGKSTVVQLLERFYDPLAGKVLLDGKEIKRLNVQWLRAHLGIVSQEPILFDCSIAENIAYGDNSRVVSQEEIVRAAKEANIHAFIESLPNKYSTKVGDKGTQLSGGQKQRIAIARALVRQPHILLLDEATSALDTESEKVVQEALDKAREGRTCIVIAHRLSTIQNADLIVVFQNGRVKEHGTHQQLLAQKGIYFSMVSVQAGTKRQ

| SMILES | Activity [1] | EC50 [2] [µM] | Ratio (Caco-2) | Activity (MCF7 [3]) | Activity [4] | EC50 [5] [µM] | Activity (MCF7 [6]) [%] |
| --- | --- | --- | --- | --- | --- | --- | --- |
| COc1cccc(CCc2ccccc2OCc2ccccc2)c1 | Not Active | – | – | – | – | – | – |
| c1ccc(CCc2ccccc2OCc2ccccc2)cc1 | Active | > 1000 | – | – | – | – | – |
| c1ccc(CCc2ccccc2OCc2ccccn2)cc1 | Not Active | – | – | – | – | – | – |
| COc1cccc(CCc2ccccc2OCc2cccnc2)c1 | Active | > 1000 | – | – | – | – | – |
| c1ccc(CCc2ccccc2OCc2cccnc2)cc1 | Active | – | – | – | – | – | – |
| COc1cccc(CCc2ccccc2OCc2cccc(OC)c2)c1 | Not Active | – | 13 | – | – | – | – |
| COc1cccc(CCc2ccccc2OCc2cccc(OC)c2OC)c1 | Active | – | – | Not Active | Not Active | 120 | – |
| COc1cccc(COc2ccccc2CCc2ccccc2)c1OC | Not Active | 0.8 | 0.95 | Not Active | Not Active | 75 | – |
| COc1cccc(CCc2ccccc2NCc2cc(OC)cc(OC)c2)c1 | Not Active | 0.9 | 6.9 | Not Active | Not Active | – | – |
| COc1cccc(CCc2ccccc2OCc2ccccc2OC)c1 | Not Active | 12 | 8.7 | – | – | – | – |
| COc1cccc(CCc2ccccc2OCc2cc(OC)cc(OC)c2)c1 | Not Active | 2.5 | 6.7 | – | – | – | – |
| COc1cc(COc2ccccc2CCc2ccccc2)cc(OC)c1 | Not Active | 1.6 | 5.7 | – | – | – | – |
| COc1ccc(COc2ccccc2CCc2ccccc2)cc1OC | Not Active | 0.75 | 2.1 | – | 10% | 58 | – |
| c1ccc(CCc2ccccc2OCc2ccncc2)cc1 | Active | 18 | 1.3 | – | – | – | – |
| COc1ccccc1COc1ccccc1CCc1ccccc1 | Not Active | 20 | 1.4 | – | – | – | – |
| COc1cccc(CCc2ccccc2NCc2ccc(OC)c(OC)c2)c1 | Not Active | 0.18 | 5.6 | Not Active | Not Active | 0.5 | – |
| COc1cccc(CCc2ccccc2NCc2cccc(OC)c2OC)c1 | Not Active | 0.085 | 5.5 | Not Active | Not Active | 1.5 | – |
| COc1cccc(CCc2ccccc2OCc2ccc(OC)c(OC)c2)c1 | Not Active | 0.65 | 5.1 | Not Active | Not Active | 150 | – |
| COc1cccc(CCc2ccccc2OCc2ccncc2)c1 | Active | 0.85 | 2.1 | – | – | – | 50 |
| COc1cccc(CCc2ccccc2OCc2ccccn2)c1 | Not Active | – | – | – | – | – | – |
| COc1cc2c(cc1OC)CN(CCc1ccc(NC(=O)c3cccc4c(=O)c5cccc(OC)c5[nH]c34)cc1)CC2 | Not Active | – | – | – | – | – | – |
| COc1ccc(COc2ccccc2CCc2ccccc2)cc1 | Not Active | 3.1 | 5.1 | – | – | – | – |
| COc1cccc(CCc2ccccc2NCc2cccc(OC)c2)c1 | Not Active | 0.48 | 2.9 | – | 10% | 7 | – |
| COc1ccc(COc2ccccc2CCc2cccc(OC)c2)cc1 | Not Active | 5.2 | 7.6 | – | – | – | – |

From ChEMBL document CHEMBL1142354, “Synthesis and biological evaluation of (hetero)arylmethyloxy- and arylmethylamine-phenyl derivatives as potent P-glycoprotein modulating agents” (J Med Chem, 2008)
